Assay results from PMC3159820 (Journal of immunology (Baltimore, Md. : 1950), 2011).

Tested on: T cell hybridoma HH8
Assay: Activation of T cell hybridoma HH8 by PT-gluten
Format: cell-based, mouse
Settings: HH8 and DB4, in words
Summary of the method: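 Irradiated (8,000 rads) T2DM cells (100,000) retrovirally expressing DQ2 WT or mutant co-cultured 16-24 h with HH8 hybridoma (100,000) and titrated PT-gluten (0.06-3 μg/μl); supernatant IL-2 by mouse IL-2 ELISA. PT-gluten: gluten digested with pepsin (pH 2.0), then trypsin/chymotrypsin (pH 6), 37°C; heat-inactivated; dialysed high-molecular-weight fraction deamidated with guinea pig transglutaminase (100 ug/ml, 1mM CaCl2, 37°C, 2h).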

Sequence | effect of DM on presentation of the epitope
PQPELPYPQPQL [α-II-gliadin 62-70] | DM-suppressed epitope
QLQPFPQPELPYPQPQS [α-gliadin 57-73 Q65E] | suppressed by DM in endocytic compartments
